Compound activity from PubChem BioAssay.
CHOP UPR activ: activators of apoptotic CHOP UPR arm, primary screen, cell-based, CHO-CHOP luciferase reporter, luminescence, uHTS; UPR activation; percent of tunicamycin response over DMSO baseline; actives 0.34% (n = 330,000); activation, % at 10 µM; AID 449763, 2010;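 active = at 10 µM dose, activation of 40% or more, normalized to positive control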;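 also: 100% = tunicamycin at 10 µg/mL and 0% = DMSO alone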
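Evaluation: % reporter activation, DMSO baseline versus tunicamycin full activation; System: CHO-CHOP luciferase reporter cell line; Input: 500 cells/well; Incubation: 6 h compound treatment, 37 °C; Measured by: Steady-Glo luciferase luminescence; Dosing: one dose, 10 µM in 0.5% DMSO; Buffer or medium: F12 medium, 10% FBS; Benchmarks: positive tunicamycin 10 µg/mL, negative DMSO alone.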
Exocytosis inh: LAMP-1 surface exposure blockers, TALL-104 cells – cell-based, flow cytometry, MLPCN library, primary screen; TALL-104 LAMP-1 surface exposure; cells stimulated with thapsigargin and PMA; inhibition, % at 10 µM; AID 651702, 2012; actives 0.66% (n = 360,000);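 active = inhibition above about 55%, limit read from the data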
Mdm2 MdmX PPI: inhibitors of human Mdm2-MdmX association, primary screen, cell-based, luminescence, split luciferase, SaOS-2, uHTS | Protein Mdm4 (Homo sapiens) + E3 ubiquitin-protein ligase Mdm2 (Homo sapiens), … | SaOS-2 split-luciferase Mdm2/MdmX complementation | inhibition, % at 8 µM | actives 3% (n = 330,000) | AID 485346, 2010;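 active = inhibition of at least 50% at 8 µM in the primary screen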
XBP1 UPR activ: activators of adaptive XBP1 UPR arm, primary screen, cell-based, CHO-XBP1 luciferase reporter, luminescence, uHTS. IRE1-XBP1 UPR activation; percent of tunicamycin response, DMSO as zero. activation, % at 20 µM. actives 0.33% (n = 330,000);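 active = versus positive control, 20 µM dose yields 30% or more activation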;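 also: 100% = tunicamycin at 10 µg/mL and 0% = DMSO only wells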
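Test system: CHO-XBP1 luciferase reporter cells | Buffer or medium: Serum-containing F12 medium, 10% FBS | Schedule: 6 h compound exposure at 37 °C, 5% CO2 | Detection: Steady-Glo luciferase glow luminescence, 10 min after reagent addition | Read-out basis: Activation, % of tunicamycin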
ABHD5-PLIN5 inh: ABHD5-PLIN5 interaction inhibitors, primary screen, cell lysate, split luciferase complementation, luminescence; inhibition, % at 4 µM; actives 0.78% (n = 360,000); Split G. princeps luciferase complementation, 4 h; Perilipin-5 (Homo sapiens) + 1-acylglycerol-3-phosphate O-acyltransferase ABHD5 (Homo …; AID 602281, 2012;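 active = inhibition above the mean inhibition across every tested compound plus 3 SD, cut at about 22% in these data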;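 also: 0% = DMSO only wells and the 100% control is not disclosed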
Target sequence (Q00G26 whole entry, looked up): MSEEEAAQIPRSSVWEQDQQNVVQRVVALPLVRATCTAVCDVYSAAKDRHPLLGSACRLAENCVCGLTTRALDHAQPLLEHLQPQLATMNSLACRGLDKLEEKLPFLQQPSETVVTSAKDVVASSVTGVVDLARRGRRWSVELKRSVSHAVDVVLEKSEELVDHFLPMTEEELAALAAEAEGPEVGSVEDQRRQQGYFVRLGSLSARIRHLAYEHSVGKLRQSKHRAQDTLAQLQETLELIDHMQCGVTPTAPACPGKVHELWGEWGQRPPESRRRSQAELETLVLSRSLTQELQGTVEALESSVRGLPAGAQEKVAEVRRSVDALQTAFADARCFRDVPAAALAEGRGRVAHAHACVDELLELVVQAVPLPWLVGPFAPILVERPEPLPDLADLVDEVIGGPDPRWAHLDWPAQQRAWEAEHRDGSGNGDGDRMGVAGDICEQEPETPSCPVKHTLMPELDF
Target sequence (Q8WTS1 whole entry, looked up): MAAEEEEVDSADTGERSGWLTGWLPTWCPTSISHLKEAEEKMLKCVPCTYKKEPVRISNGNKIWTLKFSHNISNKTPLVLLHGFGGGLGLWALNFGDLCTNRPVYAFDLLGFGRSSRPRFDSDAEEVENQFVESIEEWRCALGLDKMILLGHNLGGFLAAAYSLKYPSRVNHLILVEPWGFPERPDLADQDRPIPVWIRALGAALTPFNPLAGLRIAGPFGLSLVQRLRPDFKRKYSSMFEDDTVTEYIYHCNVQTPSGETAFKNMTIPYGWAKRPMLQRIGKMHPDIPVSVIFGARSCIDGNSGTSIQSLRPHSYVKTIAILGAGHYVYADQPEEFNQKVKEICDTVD
Mdm2 MdmX conf: Mdm2-MdmX complex disruptors, retested hits, confirmation, luminescence, single concentration | inhibition, % at 8 µM | actives 55% (n = 10,000) | shares compounds with Mdm2 MdmX PPI | Mdm2-MdmX binding, luminescent assay; in the data active = inhibition above about 40%
Full FLuc ctr: full-length luciferase signal inhibition, confirmation, counter-screen for Mdm2/MdmX interaction inhibitor project, cell-based, single concentration, SaOS-2 | AID 504607, 2011 | SaOS-2 full-length luciferase counterscreen, luminescence | inhibition, % at 8 µM | actives 77% (n = 6,200) | shares compounds with Mdm2 MdmX PPI;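 active = mean inhibition at 8 µM reaching about 37%, which flags the compound as non-specific, limit read from the data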;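 also: p53-null SaOS-2 cells with luciferase driven by a doxycycline-inducible promoter; compound on cells about two nights before reading with doxycycline added after day one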
Numbers without * were called inactive; x = not tested or not shown. Only some compounds are listed: those with a hit (about 4% of all), similar ones and a draw of the others.

SMILES	CHOP UPR activ	Exocytosis inh	Mdm2 MdmX PPI	XBP1 UPR activ	ABHD5-PLIN5 inh	Mdm2 MdmX conf	others
COc1ccc(NC(=O)C2CCN(c3cc(-c4ccccc4)nc4ncnn34)CC2)cc1OC	-1	2	54*	-1	5	36	Full FLuc ctr=60*
COc1ccc(Cl)cc1NC(=O)c1cc(-c2ccco2)on1	-1	-7	34	-5	9	x
CCCn1nc2cc(C(=O)NCc3ccc(OC)cc3)ccc2c1OCC	1	-2	-16	2	-2	x
Cc1cc2oc(=O)cc(CN3CCCc4ccccc43)c2cc1C	-1	0	-9	-2	2	x
O=C1NC(=O)c2cc([N+](=O)[O-])cc3cccc1c23	-1	-9	-12	-4	1	x
Cc1cc(NC(=O)CSc2nc(-c3ccco3)cc(C(F)(F)F)n2)n(-c2ccccc2)n1	-1	9	54*	8	2	56*	Full FLuc ctr=54*
Cc1ccc(C(=O)Nc2ccccc2C(=O)NCc2ccco2)cc1S(=O)(=O)N1CCCCC1	-1	-1	29	2	0	x
COc1ccc(-c2csc3ncnc(NCCO)c23)cc1	1	-3	71*	-5	1	59*	Full FLuc ctr=26
N=c1n(CCN2CCCCC2)c2ccccc2n1CC(O)COc1ccccc1 (stereo not given)	2	2	61*	-5	1	38	Full FLuc ctr=81*
O=C(O)Cn1c(SCCOc2ccccc2F)nc2ccccc21	1	2	25	-2	-4	x
Cc1cc(NC(=O)CSc2nnc3c(C)cc4c(C)ccc(C)c4n23)no1	0	-3	66*	0	3	63*	Full FLuc ctr=58*
O=C(c1ccco1)N1N=C(c2ccc(Cl)cc2)CC1(O)C(F)(F)F (stereo not given)	1	-2	7	1	-3	x
N#CC(c1cccc(Cl)c1)c1ccc2c(C(F)(F)F)cc(C(F)(F)F)nc2n1 (stereo not given)	18	1	98*	2	-4	94*	Full FLuc ctr=57*
COc1cc([N+](=O)[O-])ccc1NC(=O)C[n+]1cccc(C)c1	2	1	-16	3	-3	x
O=C1Nc2cc(C(=O)NCCCN3CCCC3)ccc2S/C1=C\c1ccccc1	4	9	49	1	13	x
C=CCNC(=O)C(=O)c1c(-c2ccccc2)[nH]c2ccccc12	0	-10	29	0	2	x
C=CCCC(=O)Nc1nc(C)c(-c2csc(Nc3ccc(Cl)cc3Cl)n2)s1	3	8	54*	1	-13	-17
Clc1ccc(OCc2nn[nH]n2)cc1	3	0	2	-2	2	x
COc1ccc(C(=O)O/N=C(\N)c2ccccc2)cc1OC	6	-14	62*	11	0	-10
COc1ccccc1NC(=O)Cn1nnc(-c2ccccc2NC(=O)c2ccco2)n1	-5	-3	44	5	6	x
Cn1c(=O)cc(OCCCC(=O)NC2CCCC2)c2ccccc21	1	-1	67*	3	9	48*	Full FLuc ctr=86*
COc1ccc(C[C@H](N)C(=O)N[C@H]2[C@@H](O)[C@H](n3cnc4c(N(C)C)ncnc43)O[C@@H]2CO)cc1	35	-6	96*	26	9	99*	Full FLuc ctr=54*
Fc1ccccc1N1CCN(c2ncnc3[nH]ncc23)CC1	0	0	63*	-1	3	25
CCC1=NN(C(=O)COc2ccccc2)C(O)(c2ccncc2)C1 (stereo not given)	1	-2	20	0	-2	x
COc1ccc(OC)c(Nc2cc3ccccc3c(=O)[nH]2)c1	-2	-12	19	1	-13	x
SMILES	CHOP UPR activ	Exocytosis inh	Mdm2 MdmX PPI	XBP1 UPR activ	ABHD5-PLIN5 inh	Mdm2 MdmX conf	others
CCC1CCCCN1CCCNC(=O)c1ccc(/C=C2/Sc3ccccc3NC2=O)cc1 (stereo not given)	5	47	86*	2	18	40	Full FLuc ctr=55*
CCCc1cc(NCc2ccccn2)n2nc(C)c(-c3ccccc3)c2n1	10	10	37	3	-4	x
O=S(=O)(c1ccc(Cl)cc1)N1CCN(Cc2ccncc2)CC1	2	6	7	3	-6	x
COc1ccc(C2CC(c3cccs3)=NN2C(=O)CCl)cc1OC (stereo not given)	-8	-8	99*	-9	5	100*	Full FLuc ctr=49*
O=c1[nH]c(=O)n(-c2ccc(F)cc2)c2c1C(C(F)(F)F)(C(F)(F)F)N=C(c1ccc(F)cc1)N2	0	12	53*	1	0	38	Full FLuc ctr=68*
N=c1n(CCN2CCCCC2)c2ccccc2n1CC(O)c1ccc(Cl)c(Cl)c1 (stereo not given)	2	39	99*	5	16	96*	Full FLuc ctr=56*
O=C(N/N=C(\CC(=O)c1cccs1)C(F)(F)F)c1ccncc1	0	-4	66*	-1	-3	18
COc1cc(OC)c2c(-c3cccc(-c4ccc(OC(F)(F)F)cc4)c3)cc(=O)oc2c1	2	1	18	2	3	x
CCN(CC(=O)NCc1ccncc1)S(=O)(=O)c1ccc(OC)cc1	1	0	8	-3	11	x
Cc1nc(-c2cccc(NS(C)(=O)=O)c2)cs1	-1	-1	11	-1	5	x
COc1ccc2c(c1)C(=O)N1[C@H]3c4cc(Br)ccc4OC[C@@H]3[C@H](c3ccccc3)[C@]1(C)C(=O)N2	0	-5	64*	-2	-2	63*	Full FLuc ctr=37*
